A selection: hits, their analogues and other compounds. The true share with any hit is near 3%.
NR3A LBD binder = NR3A (human) ligand-binding domain modulation | actives 2.5% (n = 340,000) | NR3A LBD differential scanning fluorimetry, Tm shift; 0% = protein alone, 100% = glycine-bound protein | AID 1259313 | Tm shift relative to glycine control, % at 25 µM;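 active means melting temperature shift of at least 10% of the positive control shift, at one fixed dose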
NPR1 activator = GC-A (human) enzyme activation; HEK293 GC-A cells, cGMP TR-FRET, EC30 ANP; 0% at EC30 ANP, 100% saturating ANP; P16066; activation, % at 10 µM; AID 1671463; actives 0.14% (n = 370,000); in the data active means activation above about 40%
GC-B act = GC-B (human) receptor activation; P20594; HEK293-GC-B cells, CNP EC30, cGMP TR-FRET; 0% at EC30 CNP, 100% saturating CNP; activation, % at 10 µM; actives 0.11% (n = 370,000); AID 1920062;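 active means activation at 10 µM reaching about 35% in either raw or pattern-adjusted values, limit read from the data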
JMJD2C inh = human JMJD2C demethylase inhibition | Q9H3R0 | GST-JMJD2C(1-420) H3K9me3 demethylation, DELFIA europium | inhibition, % at 2.35 µM | actives 0.069% (n = 330,000);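 active means more than half of a compound's replicate wells show inhibition beyond 50%, single wells judged on their own value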;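 further: signal counts dimethyl H3K9 product captured on neutravidin plate; 0% = median of DMSO wells and 100% = 0.3 times that DMSO median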
Target sequence (Q9H3R0 1-420 limits assumed): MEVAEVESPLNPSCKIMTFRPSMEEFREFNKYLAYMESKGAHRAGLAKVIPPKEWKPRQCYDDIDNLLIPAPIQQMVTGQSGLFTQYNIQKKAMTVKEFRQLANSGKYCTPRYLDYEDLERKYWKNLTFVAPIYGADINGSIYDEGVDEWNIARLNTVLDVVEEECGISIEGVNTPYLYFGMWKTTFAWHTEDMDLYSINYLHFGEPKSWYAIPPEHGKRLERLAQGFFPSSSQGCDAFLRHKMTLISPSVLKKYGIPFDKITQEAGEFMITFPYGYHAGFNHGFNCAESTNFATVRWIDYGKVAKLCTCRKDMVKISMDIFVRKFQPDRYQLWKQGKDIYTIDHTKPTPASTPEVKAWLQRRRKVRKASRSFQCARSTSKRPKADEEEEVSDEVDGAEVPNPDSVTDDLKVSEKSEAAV
aDG glyco act = increases alpha dystroglycan glycosylation | activation, % at 10 µM | actives 0.22% (n = 360,000) | Pro5-aDG cells, alpha-DG glycosylation AlphaScreen (IIH6); 0% Pro5, 100% B10-LARGE cell signal;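 active means activation of at least 8% versus controls, or a plate z-score of at least 8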;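 further: Pro5 are CHO cells carrying HIG-tagged alpha-DG that lacks glycosylation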
Hep lipid drop = modulators of hepatic lipid droplet formation; inhibition, % at 6.5 µM; AML12 mouse hepatocytes, oleate lipid droplets, BODIPY imaging; actives 0.4% (n = 240,000);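 active means lipid droplet intensity inhibited by at least 50%, with more than 500 cells counted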
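Material – mouse AML12 hepatocyte cell line, fixed after treatment · Compound dosing – one dose, 6.5 µM compound · Times – compound with oleate, overnight · Measured by – Image-based BODIPY and DAPI two-channel analysis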
Hep lipid conf = confirmation of inhibitors of hepatic lipid droplet formation; AID 463183; shares compounds with Hep lipid drop; AML12 mouse hepatocytes, BODIPY lipid droplet imaging; droplets induced with 100 µM oleic acid; actives 65% (n = 870); inhibition, % at 5.2 µM;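 active means inhibition of lipid droplet metric at least 50%, with more than 300 cells in each of four replicates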;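 further: plate controls were DMSO with oleic acid for no effect and 5 µM Triacsin-C for full effect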
AML12 tox img = AML12 hepatocyte cytotoxicity (counter-screen); z-score at 5 µM; shares compounds with Hep lipid drop; actives 3% (n = 870); AID 463200; AML12 mouse hepatocytes, DAPI nuclear morphology cytotoxicity imaging; stronger effect = higher value; cells fed 100 µM oleate overnight; in the data active means z-score above about 6.3;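 further: compound exposure lasted overnight at 37 °C before fixation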
AML12 tox ATP = AML12 hepatocyte cytotoxicity, confirmed | AID 463219 | cytotoxicity, % at 50 µM | AML12 mouse hepatocyte viability, ATP luminescence; cells loaded with 100 µM oleic acid | 530 tested, under 10 active | shares compounds with Hep lipid drop;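 active means cytotoxicity above 50% in each of four replicates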;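 further: compound exposure lasted overnight at 37 °C before the ATP read; 0% = DMSO-treated cells and 100% = wells with no cells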
Numbers without * were called inactive; nt = not tested or not shown.

SMILES	NR3A LBD binder	NPR1 activator	GC-B act	JMJD2C inh	aDG glyco act	Hep lipid drop	Hep lipid conf	AML12 tox img	AML12 tox ATP
O=C(CSc1nc2ccccc2o1)Nc1nc(-c2ccccc2)c(-c2ccccc2)s1	7.4	-7.5	-6.9	6.8	0.4	60.0*	96.3*	-0.0482	-11.8
CC(=O)c1ccc(NC(=O)CN2C(=O)/C(=C/C=C/c3ccccc3)SC2=S)cc1	9.3	-7.7	7.5	-27.0	-0.2	3.1	nt	nt	nt
Cc1ccccc1CS(=O)(=O)Cc1ccc(C(=O)Nc2ccc(F)cc2F)o1	nt	-4.1	0.7	nt	nt	nt	nt	nt	nt
CCOc1ccc(CCNC(=O)c2ccc3ccccc3n2)cc1OCC	0.8	-1.2	-3.2	6.1	1.0	77.5*	107.1*	-0.78	22.5
COC(=O)C1=C(C)N(Cc2ccccc2C(F)(F)F)C(=NCc2ccccc2C(F)(F)F)NC1c1ccc(F)cc1 (stereo unspecified)	nt	-6.1	-0.2	nt	nt	nt	nt	nt	nt
COC(=O)[C@]12C[C@H](CC(=O)NCc3cccs3)C(=O)N(Cc3ccccc3)C1=C[C@H](C(C)(C)C)O[C@@H]2C	nt	-12.0	-18.6	nt	nt	nt	nt	nt	nt
COc1cc(N2CCCC2)c(OC)cc1/C=C(/C#N)c1ccc(F)cc1	0.6	-5.4	-2.8	-4.5	-0.9	50.1*	41.0	0.664	nt
O=C1C(NS(=O)(=O)c2cccs2)=C(N2CCN(c3cccc(C(F)(F)F)c3)CC2)C(=O)c2ccccc21	-3.5	-1.7	-1.6	4.7	-0.5	51.5*	112.6*	-0.372	11.9
COc1ccc(Cl)cc1NC(=O)CCNC(=O)OCc1ccccc1	-1.4	2.0	-4.3	-4.2	0.2	62.6*	100.3*	0.0639	1.9
Cc1cc(C(=O)OC(C)C(=O)Nc2nc(-c3ccccc3)cs2)c(C)o1 (stereo unspecified)	-7.1	1.1	4.0	-5.5	0.1	86.6*	110.7*	-0.796	4.1
O=C(O)CCCC(=O)Nc1ccc(Br)cc1C(=O)O	3.6	4.3	-2.3	1.0	-0.1	52.5*	7.3	0.0744	nt
Cc1nnc(NC(=O)CSc2nc3ccccc3o2)s1	1.4	1.7	-0.2	26.2	0.6	-6.4	nt	nt	nt
CCOC(=O)c1ccc(N2CCN(c3ccccc3F)CC2)c(NC(=O)Nc2ccccc2)c1	7.4	-4.7	4.7	-3.4	0.1	52.1*	100.0*	-0.147	-4.6
Cc1c(C(=O)NCc2ccc(Cl)c(Cl)c2)sc(=O)n1Cc1cccc(F)c1	nt	-0.5	-4.2	nt	0.9	nt	nt	nt	nt
COc1cccc(C2C3=C(N=c4s/c(=C\c5cccc(O)c5)c(=O)n42)c2ccccc2CC3)c1OC (stereo unspecified)	31.1*	-13.3	-3.5	-2.9	0.7	8.4	nt	nt	nt
Cc1cc(C(c2ccc(O)cc2)c2cc(C)c(O)cc2C)c(C)cc1O	-13.9	-7.7	-4.2	34.1	-0.1	56.4*	21.5	-0.959	nt
CCCCS(=O)(=O)N1CCCc2nc(-c3ccccc3)ccc21	nt	-2.4	2.6	nt	nt	nt	nt	nt	nt
O=C(Nc1ncc(S(=O)(=O)c2ccc([N+](=O)[O-])cc2)s1)c1cccnc1	0.0	3.6	-3.6	-5.4	-0.1	27.3	nt	nt	nt
CC1CC(C)CN(C(=O)c2ccc3c(c2NCCO)C(=O)c2ccccc2C3=O)C1 (stereo unspecified)	-1.8	-4.7	-5.8	-7.1	-0.7	91.4*	114.7*	-0.984	37.3
Cc1cc(F)ccc1-c1cc(C(=O)Nc2ccc(F)cc2)[nH]n1	nt	1.6	-0.8	nt	0.0	nt	nt	nt	nt
COc1ccc(OC)c(NC(=O)c2cc3oc4ccccc4c3cc2O)c1	130.0*	7.1	-1.5	-6.3	0.1	108.2*	17.9	0.111	nt
CCOC(=O)c1ccc(NC(=O)CSc2nnc(-c3cccc(C)c3)n2C)cc1	nt	-0.1	-10.4	nt	nt	nt	nt	nt	nt
COc1ccc(NS(=O)(=O)c2ccc(NC(=S)NCC3CCCO3)cc2)cc1 (stereo unspecified)	-6.2	2.0	-5.3	4.6	-0.2	84.4*	99.8*	-0.393	18.8
COc1ccc(C)cc1NC1=C(Cl)C(=O)N(C2CCCCC2)C1=O	5.5	-5.5	1.0	3.7	-0.3	nt	nt	nt	nt
Cc1c(O)ccc(/C=N/Nc2nc(-c3cccnc3)nc3ccccc23)c1O	28.8*	12.6	14.6	-7.9	-0.3	52.5*	81.2*	10.9*	nt
SMILES	NR3A LBD binder	NPR1 activator	GC-B act	JMJD2C inh	aDG glyco act	Hep lipid drop	Hep lipid conf	AML12 tox img	AML12 tox ATP
Cc1cccc(C)c1NC(=O)c1ccc([N+](=O)[O-])s1	-1.3	13.9	8.9	1.1	1.2	-4.0	nt	nt	nt
CC(C)Nc1nc(Nc2ccc(C#N)cc2)c2sccc2n1	nt	7.0	8.2	nt	0.5	nt	nt	nt	nt
C=CCN1C(=O)c2ccccc2Sc2ccc(C(=O)NCC(OC)OC)cc21	1.2	2.5	-2.9	-3.7	0.0	54.7*	33.9	-0.909	nt
COCCN1C(=O)/C(=C/c2ccc(N3CCCC3)cc2C)SC1=S	2.7	-1.6	-3.8	-13.7	-0.2	104.6*	104.9*	-0.0796	nt
COc1ccc(-c2nc3c(c4nnc(SC(C)C(=O)Nc5ccc(C)cc5)n24)COC(C)(C)C3)cc1 (stereo unspecified)	-2.5	-6.0	-5.2	0.0	-0.5	62.1*	79.4*	-0.771	-6.2
CCc1ccccc1NC(=O)C1=CC(c2cccs2)=NS(=O)(=O)N1C	-8.7	-1.8	3.5	-4.3	0.0	71.6*	105.0*	-0.135	18.3
O=c1[nH]cnc2sc3c(c12)CCN(Cc1ccccc1)C3	6.9	2.6	-2.8	-38.5	-0.1	54.7*	24.5	-0.0109	nt
C=CCn1c(Cc2cccs2)nnc1SCC(=O)c1ccc(F)cc1	-0.3	1.0	1.4	2.4	0.2	nt	nt	nt	nt
Cc1cccc(C2=NN(c3ccc(Br)cc3)[C@@H](C(=O)N3CCOC3=O)[C@@H]2c2ccc(F)cc2)c1	5.1	3.2	2.1	-14.1	0.5	-6.8	nt	nt	nt
CCCCCn1c(N)c(-c2nc3ccccc3s2)c2c([N+](=O)[O-])nn(CC)c(=O)c21	-2.7	3.6	1.0	-19.9	-0.1	71.5*	73.3*	-0.716	-14.2
COC(=O)[C@]12C[C@H](CC(=O)NCC34CC5CC(CC(C5)C3)C4)C(=O)N(Cc3cccc4ccccc34)C1=C[C@H](C(C)(C)C)O[C@@H]2C	nt	-0.5	4.1	nt	nt	nt	nt	nt	nt
